From ChEMBL document CHEMBL1909512, “Indolin-2-one p38α inhibitors III: bioisosteric amide replacement” (Bioorg Med Chem Lett, 2011)

Test system: Blood
Assay: Inhibition of LPS-induced TNFalpha release in human whole blood after 24 hrs by ELISA
Assay type: functional, tissue-based
Conditions: not given

IC50 [nM]	SMILES
50	Cc1nnc(-c2ccc(C)c(-c3ccc4c(c3)NC(=O)C43CCN(S(C)(=O)=O)CC3)c2)[nH]1
50	Cc1ccc2c(NC3CC3)noc2c1-c1ccc2c(c1)NC(=O)C2(C)C
731	Cc1ccc2c(N)noc2c1-c1ccc2c(c1)NC(=O)C2(C)C
624	Cc1nnc(-c2ccc(C)c(-c3ccc4c(c3)NC(=O)C43CCC3)c2)[nH]1
10.7	Cc1ccc2c(NC3CC3)noc2c1-c1ccc2c(c1)NC(=O)C21CCC(F)(F)CC1
98	Cc1nnc(-c2ccc(C)c(-c3ccc4c(c3)NC(=O)C43CCC(F)(F)CC3)c2)[nH]1
438	O=C1Nc2cc(-c3cccc4c(NC5CC5)noc34)c(Cl)cc2C12CCCC2

SMILES	IC50 [nM]
Cc1ccn2c(N)nnc2c1-c1ccc2c(c1)NC(=O)C21CCCC1	2110
Cc1nnc(-c2ccc(C)c(-c3ccc4c(c3)NC(=O)C43CCCC3)c2)[nH]1	127
Cc1ccc2c(N)noc2c1-c1ccc2c(c1)NC(=O)C21CCC(F)(F)CC1	137
Cc1ccc2c(N)noc2c1-c1ccc2c(c1)NC(=O)C21CCOCC1	145

Test system: CHO
Assay: Cytotoxicity against CHO cells
Assay type: cell-based
Conditions: Cricetulus griseus

SMILES	IC50 [nM]
Cc1nnc(-c2ccc(C)c(-c3ccc4c(c3)NC(=O)C43CCN(S(C)(=O)=O)CC3)c2)[nH]1	100000
Cc1nnc(-c2ccc(C)c(-c3ccc4c(c3)NC(=O)C43CCC(F)(F)CC3)c2)[nH]1	20000

Test system: not listed separately
Assay: Half life in rat at 1 mg/kg, iv
Assay type: ADME, organism-based
Set-up: dose 1 mg/kg, route intravenous
Conditions: in vivo

SMILES	half-life [h]
Cc1nnc(-c2ccc(C)c(-c3ccc4c(c3)NC(=O)C43CCN(S(C)(=O)=O)CC3)c2)[nH]1	3.8
Cc1ccc2c(N)noc2c1-c1ccc2c(c1)NC(=O)C21CCOCC1	1.9

Test system: not listed separately
Assay: Cmax in rat at 1 mg/kg, iv
Assay type: ADME, organism-based
Set-up: dose 1 mg/kg, route intravenous
Conditions: in vivo

SMILES	Cmax [ng/mL]
Cc1nnc(-c2ccc(C)c(-c3ccc4c(c3)NC(=O)C43CCN(S(C)(=O)=O)CC3)c2)[nH]1	1300
Cc1ccc2c(N)noc2c1-c1ccc2c(c1)NC(=O)C21CCOCC1	752

Test system: not listed separately
Assay: Volume of distribution at steady state in rat at 1 mg/kg, iv
Assay type: ADME, organism-based
Set-up: dose 1 mg/kg, route intravenous
Conditions: in vivo, read-out: Vdss

SMILES	Vd [L/kg]
Cc1nnc(-c2ccc(C)c(-c3ccc4c(c3)NC(=O)C43CCN(S(C)(=O)=O)CC3)c2)[nH]1	1.75
Cc1ccc2c(N)noc2c1-c1ccc2c(c1)NC(=O)C21CCOCC1	2

Test system: Liver microsomes
Assay: Metabolic stability in human liver microsomes in absence of NADPH
Assay type: ADME, Microsome
Conditions: not given

SMILES	Stability
Cc1nnc(-c2ccc(C)c(-c3ccc4c(c3)NC(=O)C43CCCC3)c2)[nH]1	Stable

Test system: not listed separately
Assay: Apparent passive permeability from basolateral to apical side of the human Caco2 cells at 12.5 uM
Assay type: ADME, cell-based
Conditions: Caco-2
Procedure, shortened: (§1)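 Passive permeability across Caco-2 monolayer measured with 12.5 µM test compound in both directions (apical-to-basal and basal-to-apical); Papp reported in 10^-6 cm/s.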

Papp B→A at 12.5 µM [×10⁻⁶ cm/s]	SMILES
45	Cc1nnc(-c2ccc(C)c(-c3ccc4c(c3)NC(=O)C43CCN(S(C)(=O)=O)CC3)c2)[nH]1
4	Cc1ccc2c(NC3CC3)noc2c1-c1ccc2c(c1)NC(=O)C21CCC(F)(F)CC1

SMILES	Papp B→A at 12.5 µM [×10⁻⁶ cm/s]
Cc1ccc2c(N)noc2c1-c1ccc2c(c1)NC(=O)C21CCOCC1	16

Test system: not listed separately
Assay: Metabolic stability in human liver microsomes assessed as compound turnover at 5 uM after 30 mins in presence of NADPH
Assay type: ADME, Microsome
Conditions: read-out: Drug metabolism

metabolised at 0.5 h, 5 µM [%]	SMILES
6	Cc1nnc(-c2ccc(C)c(-c3ccc4c(c3)NC(=O)C43CCN(S(C)(=O)=O)CC3)c2)[nH]1
32	Cc1ccc2c(NC3CC3)noc2c1-c1ccc2c(c1)NC(=O)C21CCC(F)(F)CC1
< 5	Cc1nnc(-c2ccc(C)c(-c3ccc4c(c3)NC(=O)C43CCC(F)(F)CC3)c2)[nH]1

SMILES	metabolised at 0.5 h, 5 µM [%]
Cc1nnc(-c2ccc(C)c(-c3ccc4c(c3)NC(=O)C43CCCC3)c2)[nH]1	13
Cc1ccc2c(N)noc2c1-c1ccc2c(c1)NC(=O)C21CCOCC1	3

Test system: not listed separately
Assay: AUC (0 to infinity) in rat at 10 mg/kg, po
Assay type: ADME, organism-based
Set-up: time infinity, dose 10 mg/kg, route oral
Conditions: plasma

SMILES	AUC(0-inf) [ng·h/mL]
Cc1nnc(-c2ccc(C)c(-c3ccc4c(c3)NC(=O)C43CCN(S(C)(=O)=O)CC3)c2)[nH]1	1370
Cc1ccc2c(N)noc2c1-c1ccc2c(c1)NC(=O)C21CCOCC1	961

Test system: not listed separately
Assay: Mean residence time in rat at 1 mg/kg, iv
Assay type: ADME, organism-based
Set-up: dose 1 mg/kg, route intravenous
Conditions: in vivo

SMILES	MRT [h]
Cc1nnc(-c2ccc(C)c(-c3ccc4c(c3)NC(=O)C43CCN(S(C)(=O)=O)CC3)c2)[nH]1	1.8
Cc1ccc2c(N)noc2c1-c1ccc2c(c1)NC(=O)C21CCOCC1	2.5

Test system: not listed separately
Assay: Metabolic stability in rat liver microsomes assessed as compound turnover at 5 uM after 30 mins in presence of NADPH
Assay type: ADME, Microsome
Conditions: read-out: Drug metabolism
Procedure, shortened: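 5 µM test compound incubated with rat or human hepatic microsomes (1 mg/mL) plus NADPH for 30 min at 37 °C; result given as % turnover.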

metabolised at 0.5 h, 5 µM [%]	SMILES
< 5	Cc1nnc(-c2ccc(C)c(-c3ccc4c(c3)NC(=O)C43CCN(S(C)(=O)=O)CC3)c2)[nH]1
25	Cc1ccc2c(NC3CC3)noc2c1-c1ccc2c(c1)NC(=O)C21CCC(F)(F)CC1
5	Cc1nnc(-c2ccc(C)c(-c3ccc4c(c3)NC(=O)C43CCC(F)(F)CC3)c2)[nH]1

SMILES	metabolised at 0.5 h, 5 µM [%]
Cc1nnc(-c2ccc(C)c(-c3ccc4c(c3)NC(=O)C43CCCC3)c2)[nH]1	15
Cc1ccc2c(N)noc2c1-c1ccc2c(c1)NC(=O)C21CCOCC1	9

Test system: Liver microsomes
Assay: Metabolic stability in human liver microsomes assessed as compound turnover at 5 uM after 30 mins in absence of NADPH
Assay type: ADME, Microsome
Conditions: 0.5 h

Stability	SMILES
Stable	Cc1nnc(-c2ccc(C)c(-c3ccc4c(c3)NC(=O)C43CCN(S(C)(=O)=O)CC3)c2)[nH]1
Stable	Cc1ccc2c(NC3CC3)noc2c1-c1ccc2c(c1)NC(=O)C21CCC(F)(F)CC1
Stable	Cc1nnc(-c2ccc(C)c(-c3ccc4c(c3)NC(=O)C43CCC(F)(F)CC3)c2)[nH]1

SMILES	Stability
Cc1nnc(-c2ccc(C)c(-c3ccc4c(c3)NC(=O)C43CCCC3)c2)[nH]1	Stable
Cc1ccc2c(N)noc2c1-c1ccc2c(c1)NC(=O)C21CCOCC1	Stable

Test system: not listed separately
Assay: Clearance in rat at 1 mg/kg, iv
Assay type: ADME, organism-based
Set-up: dose 1 mg/kg, route intravenous
Conditions: in vivo

SMILES	clearance [mL/min/kg]
Cc1nnc(-c2ccc(C)c(-c3ccc4c(c3)NC(=O)C43CCN(S(C)(=O)=O)CC3)c2)[nH]1	17.2
Cc1ccc2c(N)noc2c1-c1ccc2c(c1)NC(=O)C21CCOCC1	13.8

Test system: not listed separately
Assay: Apparent passive permeability from apical to basolateral side of the human Caco2 cells at 12.5 uM
Assay type: ADME, cell-based
Conditions: Caco-2
Procedure, shortened: as §1

Papp A→B at 12.5 µM [×10⁻⁶ cm/s]	SMILES
2	Cc1nnc(-c2ccc(C)c(-c3ccc4c(c3)NC(=O)C43CCN(S(C)(=O)=O)CC3)c2)[nH]1
10	Cc1ccc2c(NC3CC3)noc2c1-c1ccc2c(c1)NC(=O)C21CCC(F)(F)CC1

SMILES	Papp A→B at 12.5 µM [×10⁻⁶ cm/s]
Cc1ccc2c(N)noc2c1-c1ccc2c(c1)NC(=O)C21CCOCC1	28

Test system: not listed separately
Assay: Oral bioavailability in rat at 10 mg/kg
Assay type: ADME, organism-based
Conditions: in vivo

SMILES	bioavailability [%]
Cc1nnc(-c2ccc(C)c(-c3ccc4c(c3)NC(=O)C43CCN(S(C)(=O)=O)CC3)c2)[nH]1	13
Cc1ccc2c(N)noc2c1-c1ccc2c(c1)NC(=O)C21CCOCC1	8

Test system: not listed separately
Assay: Cmax in rat at 10 mg/kg, po
Assay type: ADME, organism-based
Set-up: dose 10 mg/kg, route oral
Conditions: in vivo

SMILES	Cmax [ng/mL]
Cc1nnc(-c2ccc(C)c(-c3ccc4c(c3)NC(=O)C43CCN(S(C)(=O)=O)CC3)c2)[nH]1	632
Cc1ccc2c(N)noc2c1-c1ccc2c(c1)NC(=O)C21CCOCC1	141

Test system: Liver microsomes
Assay: Metabolic stability in rat liver microsomes in absence of NADPH
Assay type: ADME, Microsome
Conditions: not given

SMILES	Stability
Cc1nnc(-c2ccc(C)c(-c3ccc4c(c3)NC(=O)C43CCCC3)c2)[nH]1	Stable

Test system: not listed separately
Assay: AUC (0 to infinity) in rat at 1 mg/kg, iv
Assay type: ADME, organism-based
Set-up: time infinity, dose 1 mg/kg, route intravenous
Conditions: plasma

SMILES	AUC(0-inf) [ng·h/mL]
Cc1nnc(-c2ccc(C)c(-c3ccc4c(c3)NC(=O)C43CCN(S(C)(=O)=O)CC3)c2)[nH]1	1030
Cc1ccc2c(N)noc2c1-c1ccc2c(c1)NC(=O)C21CCOCC1	1230

Test system: CHO
Assay: Cytotoxicity against CHO cells at 100 uM
Assay type: cell-based, Cricetulus griseus
Conditions: chinese hamster

SMILES	Activity [%]
Cc1nnc(-c2ccc(C)c(-c3ccc4c(c3)NC(=O)C43CCCC3)c2)[nH]1	53

Biological target: Mitogen-activated protein kinase 14 (Homo sapiens, UniProt Q16539)
Conditions: not given

Sequence of Mitogen-activated protein kinase 14 (Q16539 whole entry): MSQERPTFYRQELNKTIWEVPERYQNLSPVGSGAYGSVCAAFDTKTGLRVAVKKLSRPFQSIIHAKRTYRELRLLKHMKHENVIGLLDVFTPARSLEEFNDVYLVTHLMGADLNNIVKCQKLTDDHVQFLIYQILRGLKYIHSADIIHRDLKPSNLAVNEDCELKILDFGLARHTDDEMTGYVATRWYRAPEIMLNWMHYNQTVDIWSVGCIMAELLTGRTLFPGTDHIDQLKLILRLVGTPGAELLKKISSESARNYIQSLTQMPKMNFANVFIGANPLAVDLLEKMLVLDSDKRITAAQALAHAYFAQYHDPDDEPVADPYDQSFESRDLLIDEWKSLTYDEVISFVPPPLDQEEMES

SMILES	IC50 [nM]
Cc1ccn2c(N)nnc2c1-c1ccc2c(c1)NC(=O)C21CCCC1	34
Cc1nnc(-c2ccc(C)c(-c3ccc4c(c3)NC(=O)C43CCCC3)c2)[nH]1	7.4
Cc1ccc2c(N)noc2c1-c1ccc2c(c1)NC(=O)C21CCC(F)(F)CC1	1.2
Cc1ccc2c(N)noc2c1-c1ccc2c(c1)NC(=O)C21CCOCC1	5

Test system: CHO
Assay: Cytotoxicity against CHO cells at 200 uM
Assay type: cell-based, Cricetulus griseus
Conditions: chinese hamster

SMILES	Activity [%]
Cc1ccc2c(NC3CC3)noc2c1-c1ccc2c(c1)NC(=O)C21CCC(F)(F)CC1	56
Cc1ccc2c(N)noc2c1-c1ccc2c(c1)NC(=O)C21CCOCC1	16
